Bioassay records: PubChem, The Scripps Research Institute Molecular Screening Center
LYPLA2 counter = blocks human lysophospholipase 2, a PME1 counter-screen. recombinant LYPLA2, FP-Rh probe fluorescence polarization. AID 2177. 320,000 tested, 0.38% active. inhibition, % at 5.9 µM. O95372;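 active = inhibition above the screen-wide mean plus 3 SD, limit set per campaign, cut at about 26% in these data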;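 note: 0% = LYPLA2 with DMSO and 100% = wells lacking LYPLA2 enzyme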
Target sequence (O95372 whole entry, looked up): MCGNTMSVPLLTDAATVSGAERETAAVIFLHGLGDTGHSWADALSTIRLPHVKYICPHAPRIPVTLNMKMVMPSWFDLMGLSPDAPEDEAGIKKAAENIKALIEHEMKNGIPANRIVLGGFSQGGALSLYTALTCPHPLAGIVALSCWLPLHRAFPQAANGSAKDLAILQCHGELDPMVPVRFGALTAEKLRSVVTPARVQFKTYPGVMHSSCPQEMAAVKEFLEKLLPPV
procasp3 activ = activates human procaspase-3; recombinant procaspase-3 D3A, Ac-DEVD-pNA absorbance 405 nm; 330,000 tested, 0.11% active; P42574; AID 463141; activation, % at 8.5 µM;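 active = activation above the mean of all tested compounds plus 3 SD, cut at about 21% in these data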;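 note: 0% = DMSO alone and 100% = DMSO wells spiked with extra 5 µM PC-3 D3A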
Target sequence (P42574 whole entry D9A/D28A/D175A): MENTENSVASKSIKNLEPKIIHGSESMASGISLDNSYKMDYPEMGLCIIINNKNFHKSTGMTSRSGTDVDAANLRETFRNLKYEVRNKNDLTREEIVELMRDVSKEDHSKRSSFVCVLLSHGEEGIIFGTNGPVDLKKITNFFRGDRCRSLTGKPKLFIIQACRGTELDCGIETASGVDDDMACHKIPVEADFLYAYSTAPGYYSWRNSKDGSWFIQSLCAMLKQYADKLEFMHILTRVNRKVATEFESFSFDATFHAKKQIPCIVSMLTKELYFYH
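Assay system – Procaspase-3 D3A mutant · Benchmarks – DMSO low control, extra-enzyme high control · Technique – 405 nm absorbance of p-nitroaniline, reads at 0 and 120 min · Doses – 8.5 µM nominal · Measure – % activation between DMSO and enzyme-spiked controls · Also added – Ac-DEVD-pNA chromogenic peptide substrate · Schedule – 1 h compound preincubation, 2 h substrate hydrolysis at 25 °C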
proCasp7 act = counter-screen for procaspase-3 activators: activators of human procaspase-7 | P55210 | recombinant procaspase-7, Ac-DEVD-pNA absorbance 405 nm; D23A/D198A/D206A triple mutant, cannot self-cleave; scale: DMSO 0, 5 µM enzyme 100 | activation, % at 8.5 µM | 330,000 tested, 0.093% active;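 active = percent activation above the screen-wide mean plus 3 SD, cut at about 25% in these data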
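Material: Procaspase-7 triple mutant (PC-7 D3A) | Quantity: 2 µM procaspase-7 mutant as dispensed | Reagent: DEVD-pNA substrate | Times: 1 h preincubation, 2 h reaction | Technique: 405 nm absorbance of p-nitroaniline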
LYPLA1 inh = blocks human lysophospholipase 1, a PME1 counter-screen; O75608; recombinant LYPLA1, FP-Rh probe fluorescence polarization; inhibition, % at 5.9 µM; 320,000 tested, 0.16% active; AID 2174;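 active = inhibition above the mean of all tested compounds plus 3 SD, set per campaign, cut at about 14% in these data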;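 note: inhibitors block serine hydrolase probe labeling of LYPLA1 so polarization falls; 0% = enzyme with DMSO and 100% = wells lacking LYPLA1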
Fam108B counter = counter-screen for RBBP9 inhibitors: inhibitors of mouse Fam108B; recombinant Fam108B, FP-Rh probe fluorescence polarization; inhibition, % at 9.51 µM; 300,000 tested, 0.33% active; AID 1947;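 active = inhibition above the screen mean inhibition plus 3 SD, computed separately per campaign, cut at about 18% in these data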;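 note: inhibitors lower polarization as less probe binds the enzyme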
PME-1 inh = PME-1 (human) inhibition; inhibition, % at 5.9 µM; Q9Y570; recombinant PME-1, FP-Rh probe fluorescence polarization; 320,000 tested, 0.53% active; AID 2130;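 active = inhibition above the campaign mean of all compounds plus 3 SD, cut at about 26% in these data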;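 note: competitive labeling of PME-1 active site by serine hydrolase directed probe; 0% = PME-1 with DMSO and 100% = wells lacking PME-1 enzyme; inhibitors block probe labeling so polarization falls and inhibition rises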
Fam108b confirm = Fam108b (mouse) hydrolase inhibition, confirmation assay | shares compounds with Fam108B counter | recombinant Fam108b, FP-Rh probe fluorescence polarization | inhibition, % at 9.51 µM | 930 tested, 44% active | AID 1978;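 active = inhibition above a limit from the primary screen, the mean over all compounds plus 3 SD, cut at about 19% in these data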;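 note: 0% = median of active Fam108b wells and 100% = catalytically dead S170A mutant; inhibitors free the probe so polarization falls as inhibition rises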
Fam108b inh = inhibits mouse Fam108b in gel-based ABPP; 260 tested, 44% active; inhibition, % at 20 µM; recombinant Fam108b, fluorophosphonate probe; AID 588649; shares compounds with Fam108B counter; in the data active = inhibition above about 40%
* = called active by the depositor. This is a sample that favours compounds with a hit; in the whole collection about 1% have one here.

For COc1ccccc1N1CCN(C(=S)Nc2ccc(S(=O)(=O)N3CCOCC3)cc2)CC1 the results were LYPLA2 counter 6, procasp3 activ 1, proCasp7 act -4, LYPLA1 inh 0, Fam108B counter 2 and PME-1 inh -9.
O=C(CSc1nncc(=O)[nH]1)NC1CCCCC1 was read as LYPLA2 counter 3, procasp3 activ -4, proCasp7 act 5, LYPLA1 inh 0, Fam108B counter -2 and PME-1 inh 3.
`Cc1cccc(OCCn2cc(/C=N/NC(=O)c3ccncc3)c3ccccc32)c1` gave LYPLA2 counter 7, procasp3 activ -5, proCasp7 act 2, LYPLA1 inh 3, Fam108B counter 30*, PME-1 inh 27* and Fam108b confirm 7.
CN(Cc1cccs1)C(=O)COc1cccc2c1OC(C)(C)C2 was read as procasp3 activ 1 and proCasp7 act 1.
For O=C(Nc1cc(S(=O)(=O)N2CCOCC2)ccc1N1CCCC1)c1cnccn1 the results were LYPLA2 counter 0, procasp3 activ -7, proCasp7 act -3, LYPLA1 inh 1, Fam108B counter 18*, PME-1 inh 6 and Fam108b confirm 23*.
O=C(NCc1ccco1)c1cccc(Nc2nc3ccc(Br)cc3[nH]2)c1 was read as LYPLA2 counter -37, procasp3 activ 3, proCasp7 act 8, LYPLA1 inh -17, Fam108B counter 25*, PME-1 inh 24 and Fam108b confirm 11.
`COc1ccc(CCNC(=O)CCC(=O)N2CCOc3ccccc32)cc1OC` gave LYPLA2 counter -1, procasp3 activ 4, proCasp7 act 6, LYPLA1 inh 1, Fam108B counter 2 and PME-1 inh 5.
For O=C1C=C(Nc2ccccc2C(=O)O)c2ccccc2C1=O the results were LYPLA2 counter 5, procasp3 activ -6, proCasp7 act 10, LYPLA1 inh 1, Fam108B counter 21*, PME-1 inh 4, Fam108b confirm 36* and Fam108b inh 0.
Screening N=C1/C(=C/c2cccn2CCOc2ccccc2)C(=O)N=C2SC=C(c3ccccc3)N12 returned LYPLA2 counter -30, procasp3 activ -17, proCasp7 act -15, LYPLA1 inh -26, Fam108B counter 19*, PME-1 inh -13 and Fam108b confirm 2.
Screening O=C(NN1C(=O)/C(=C/c2cccc(O)c2)SC1=S)c1ccccc1O returned LYPLA2 counter -6, procasp3 activ -6, proCasp7 act -9, LYPLA1 inh -5, Fam108B counter 4 and PME-1 inh 3.
Cc1ccc2nc(-c3cccc(N)c3)[nH]c2c1 was read as LYPLA2 counter 8, procasp3 activ -1, proCasp7 act 2, LYPLA1 inh 1, Fam108B counter 3 and PME-1 inh 1.
CCCCCCCCCCCCCCCC[n+]1ccc(C=NO)cc1 was read as Fam108b inh 75*.
Screening CCc1ccc(S(=O)(=O)/N=C2\C=C(Nc3ccc(C(=O)O)cc3)C(=O)c3ccccc32)cc1 returned LYPLA2 counter 18, procasp3 activ -2, proCasp7 act -17, LYPLA1 inh 10, Fam108B counter 58*, PME-1 inh 30*, Fam108b confirm 74* and Fam108b inh 0.
`CCOC(=O)/C(C#N)=N/Nc1ccc(S(=O)(=O)N2CCc3ccccc32)cc1` gave LYPLA2 counter 0, procasp3 activ 2, proCasp7 act -12, LYPLA1 inh 0, Fam108B counter 6 and PME-1 inh 4.
`O=S(=O)(Nc1ccccn1)c1cc(Cl)ccc1Cl` gave LYPLA2 counter 5, procasp3 activ 5, proCasp7 act -3, LYPLA1 inh -1, Fam108B counter -2 and PME-1 inh 3.
